≈ marks a conversion by molar mass, not a printed value.
Experiments:
Streptococcus pneumoniae [1] = experiment: Antimicrobial activity against Streptococcus pneumoniae 5 constitutively expressing ermB/mefA after 20 hrs by agar dilution method; assay type: functional
How it was run: (§1)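 Streptococci, H. influenzae and M. catarrhalis were precultured on blood agar plates. Suspensions of about 10⁶ CFU/ml were inoculated onto sensitivity disk agar supplemented with 5% horse blood and incubated at 37 °C for 20 h. MIC was read as the lowest drug concentration with no visible growth.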

Haemophilus influenzae [2] = experiment: Antimicrobial activity against drug-susceptible Haemophilus influenzae 3 after 20 hrs by agar dilution method; assay type: functional; how it was run: as §1
Staphylococcus aureus [3] = experiment: Antimicrobial activity against drug-susceptible Staphylococcus aureus 209P JC-1 after 20 hrs by agar dilution method; assay type: functional
How it was run: (§2)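 Agar dilution MIC. S. aureus seed culture was grown in sensitivity test broth. Cell suspension (about 10⁶ CFU/ml) was inoculated onto sensitivity disk agar with 5% horse blood and incubated at 37 °C for 20 h. MIC was the lowest drug concentration that prevented visible growth.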

Streptococcus pneumoniae [4] = experiment: Antimicrobial activity against Streptococcus pneumoniae 8 expressing inducible ermB after 20 hrs by agar dilution method; assay type: functional; how it was run: as §1
Haemophilus influenzae [5] = experiment: Antimicrobial activity against drug-susceptible Haemophilus influenzae 2 after 20 hrs by agar dilution method; assay type: functional; how it was run: as §1
Staphylococcus aureus [6] = experiment: Antimicrobial activity against Staphylococcus aureus 4 constitutively expressing ermA after 20 hrs by agar dilution method; assay type: functional; how it was run: as §2
Streptococcus pyogenes [7] = experiment: Antimicrobial activity against Streptococcus pyogenes 2 constitutively expressing ermB after 20 hrs by agar dilution method; assay type: functional; how it was run: as §1
Staphylococcus aureus [8] = experiment: Antimicrobial activity against Staphylococcus aureus 6 expressing inducible ermC after 20 hrs by agar dilution method
Staphylococcus aureus [9] = experiment: Antimicrobial activity against Staphylococcus aureus 5 expressing inducible ermB after 20 hrs by agar dilution method; assay type: functional; how it was run: as §2
Streptococcus pneumoniae [10] = experiment: Antimicrobial activity against Streptococcus pneumoniae 9 expressing mefA after 20 hrs by agar dilution method; assay type: functional; how it was run: as §1
Streptococcus pyogenes [11] = experiment: Antimicrobial activity against Streptococcus pyogenes 3 expressing mefA after 20 hrs by agar dilution method; assay type: functional; how it was run: as §1
Streptococcus pneumoniae [12] = experiment: Antimicrobial activity against drug-susceptible Streptococcus pneumoniae DP1 Type1 after 20 hrs by agar dilution method; assay type: functional; how it was run: as §1
Streptococcus pneumoniae [13] = experiment: Antimicrobial activity against Streptococcus pneumoniae 6 constitutively expressing ermB after 20 hrs by agar dilution method; assay type: functional; how it was run: as §1
Streptococcus pneumoniae [14] = experiment: Antimicrobial activity against drug-susceptible Streptococcus pneumoniae 2 after 20 hrs by agar dilution method; assay type: functional; how it was run: as §1
Haemophilus influenzae [15] = experiment: Antimicrobial activity against drug-susceptible Haemophilus influenzae 4 after 20 hrs by agar dilution method; assay type: functional; how it was run: as §1
Moraxella catarrhalis [16] = experiment: Antimicrobial activity against drug-susceptible Moraxella catarrhalis 1 after 20 hrs by agar dilution method; assay type: functional; how it was run: as §1
Staphylococcus aureus [17] = experiment: Antimicrobial activity against drug-susceptible Staphylococcus aureus 3 after 20 hrs by agar dilution method; assay type: functional; how it was run: as §2
Streptococcus pyogenes [18] = experiment: Antimicrobial activity against drug-susceptible Streptococcus pyogenes 1 after 20 hrs by agar dilution method; assay type: functional; how it was run: as §1
Haemophilus influenzae [19] = experiment: Antimicrobial activity against drug-susceptible Haemophilus influenzae 1 after 20 hrs by agar dilution method; assay type: functional; how it was run: as §1
Moraxella catarrhalis [20] = experiment: Antimicrobial activity against drug-susceptible Moraxella catarrhalis 2 after 20 hrs by agar dilution method; assay type: functional; how it was run: as §1
Streptococcus pneumoniae [21] = experiment: Antimicrobial activity against Streptococcus pneumoniae 10 expressing mefA after 20 hrs by agar dilution method; assay type: functional; how it was run: as §1
Staphylococcus aureus [22] = experiment: Antimicrobial activity against drug-susceptible Staphylococcus aureus 2 after 20 hrs by agar dilution method; assay type: functional; how it was run: as §2
Streptococcus pneumoniae [23] = experiment: Antimicrobial activity against Streptococcus pneumoniae 7 expressing inducible ermB after 20 hrs by agar dilution method; assay type: functional; how it was run: as §1
Streptococcus pneumoniae [24] = experiment: Antimicrobial activity against drug-susceptible Streptococcus pneumoniae 3 after 20 hrs by agar dilution method; assay type: functional; how it was run: as §1
Streptococcus pneumoniae [25] = experiment: Antimicrobial activity against Streptococcus pneumoniae 4 constitutively expressing ermB after 20 hrs by agar dilution method; assay type: functional; how it was run: as §1
[26] = Streptococcus pneumoniae, 20 h, read-out: MIC
[27] = Haemophilus influenzae, 20 h, read-out: MIC
[28] = Streptococcus pyogenes, 20 h, read-out: MIC

SMILES | MIC (Staphylococcus aureus [3]) [µg/mL] | MIC (Streptococcus pneumoniae [4]) [µg/mL] | MIC (Haemophilus influenzae [5]; [27]) [µg/mL] | MIC (Staphylococcus aureus [8]) [µg/mL] | MIC (Staphylococcus aureus [9]) [µg/mL] | MIC (Streptococcus pneumoniae [12]) [µg/mL] | MIC (Moraxella catarrhalis [16]) [µg/mL] | MIC (Staphylococcus aureus [22]) [µg/mL] | MIC (Streptococcus pneumoniae [23]) [µg/mL] | MIC (Streptococcus pneumoniae [24]) [µg/mL] | MIC (Haemophilus influenzae [2]) [µg/mL] | MIC (Streptococcus pneumoniae [10]) [µg/mL] | MIC (Streptococcus pyogenes [11]) [µg/mL] | MIC (Streptococcus pneumoniae [14]) [µg/mL] | MIC (Haemophilus influenzae [15]) [µg/mL] | MIC (Staphylococcus aureus [17]) [µg/mL] | MIC (Streptococcus pyogenes [18]) [µg/mL] | MIC (Moraxella catarrhalis [20]) [µg/mL] | MIC (Streptococcus pneumoniae [21]) [µg/mL] | MIC (Haemophilus influenzae [19]) [µg/mL] | other results
CCOC(=O)[C@H]1[C@H](C)O[C@@H](O[C@H]2[C@H](N(C)C)[C@@H](O)[C@H](O[C@H]3[C@@H](CC=O)C[C@@H](C)[C@@H](O)CN(C)CCC(/C=C/Cc4ccnc5ccccc45)NC(=O)C[C@@H](OC(=O)CC)[C@@H]3OC)O[C@@H]2C)C[C@@]1(C)O (mixture of isomers) | 0.5 | 8 | 1 | 0.5 | 0.5 | 0.03 | 1 | 1 | 8 | 0.06 |  |  |  |  |  |  |  |  |  |  | MIC (Streptococcus pneumoniae [1]; [26]): > 128 µg/mL; MIC (Haemophilus influenzae [2]; [27]): 8 µg/mL; MIC (Staphylococcus aureus [6]): > 128 µg/mL; MIC (Streptococcus pyogenes [7]): > 128 µg/mL; MIC (Streptococcus pneumoniae [10]; [26]): 0.13 µg/mL; MIC (Streptococcus pyogenes [11]; [28]): 1 µg/mL; MIC (Streptococcus pneumoniae [13]; [26]): > 128 µg/mL; MIC (Streptococcus pneumoniae [14]; [26]): 0.13 µg/mL; MIC (Haemophilus influenzae [15]; [27]): 8 µg/mL; MIC (Staphylococcus aureus [17]; Staphylococcus aureus, 20 h, read-out: MIC): 0.5 µg/mL; MIC (Streptococcus pyogenes [18]; [28]): 0.25 µg/mL; MIC (Haemophilus influenzae [19]; [27]): 32 µg/mL; MIC (Moraxella catarrhalis [20]; Moraxella catarrhalis, 20 h, read-out: MIC): 2 µg/mL; MIC (Streptococcus pneumoniae [21]; [26]): 0.13 µg/mL; MIC (Streptococcus pneumoniae [25]; [26]): > 128 µg/mL
CCOC(=O)[C@H]1[C@H](C)O[C@@H](O[C@H]2[C@H](N(C)C)[C@@H](O)[C@H](O[C@H]3[C@@H](CC=O)C[C@@H](C)[C@@H](O)CN(C)CC(/C=C\Cc4ccnc5ccccc45)CCOC(=O)C[C@@H](OC(=O)CC)[C@@H]3OC)O[C@@H]2C)C[C@@]1(C)O (stereo in doubt; form 1) | 0.25 (≈ 0.253 µM) | 8 (≈ 8.11 µM) |  | 0.5 (≈ 0.507 µM) | 0.25 (≈ 0.253 µM) | 0.03 (≈ 0.0304 µM) | 2 (≈ 2.03 µM) | 1 (≈ 1.01 µM) | 8 (≈ 8.11 µM) | 0.06 (≈ 0.0608 µM) | 16 (≈ 16.2 µM) | 0.06 (≈ 0.0608 µM) | 0.5 (≈ 0.507 µM) | 0.06 (≈ 0.0608 µM) | 16 (≈ 16.2 µM) | 0.25 (≈ 0.253 µM) | 0.13 (≈ 0.132 µM) | 2 (≈ 2.03 µM) | 0.06 (≈ 0.0608 µM) |  | MIC (Streptococcus pneumoniae [1]; [26]): > 128 µg/mL; MIC (Staphylococcus aureus [6]): > 128 µg/mL; MIC (Streptococcus pyogenes [7]): > 128 µg/mL; MIC (Streptococcus pneumoniae [13]; [26]): > 128 µg/mL; MIC (Haemophilus influenzae [19]; [27]): 64 µg/mL (≈ 64.9 µM); MIC (Streptococcus pneumoniae [25]; [26]): > 128 µg/mL
CCOC(=O)[C@H]1[C@H](C)O[C@@H](O[C@H]2[C@H](N(C)C)[C@@H](O)[C@H](O[C@H]3[C@@H](CC=O)C[C@@H](C)[C@@H](O)CN(C)CC(CCCc4ccnc5ccccc45)CCOC(=O)C[C@@H](OC(=O)CC)[C@@H]3OC)O[C@@H]2C)C[C@@]1(C)O (stereo in doubt; form 2) | 0.25 (≈ 0.253 µM) | 16 (≈ 16.2 µM) | 2 (≈ 2.02 µM) | 0.5 (≈ 0.506 µM) | 0.25 (≈ 0.253 µM) | 0.015 (≈ 0.0152 µM) | 1 (≈ 1.01 µM) | 0.5 (≈ 0.506 µM) | 16 (≈ 16.2 µM) | 0.03 (≈ 0.0304 µM) | 8 (≈ 8.1 µM) | 0.06 (≈ 0.0607 µM) | 0.25 (≈ 0.253 µM) | 0.06 (≈ 0.0607 µM) | 8 (≈ 8.1 µM) | 0.25 (≈ 0.253 µM) | 0.06 (≈ 0.0607 µM) | 1 (≈ 1.01 µM) | 0.06 (≈ 0.0607 µM) | 16 (≈ 16.2 µM) | 
CCOC(=O)[C@H]1[C@H](C)O[C@@H](O[C@H]2[C@H](N(C)C)[C@@H](O)[C@H](O[C@H]3[C@@H](CC=O)C[C@@H](C)[C@@H](O)CN(C)CC(/C=C\Cc4ccnc5ccccc45)CCOC(=O)C[C@@H](OC(=O)CC)[C@@H]3OC)O[C@@H]2C)C[C@@]1(C)O (stereo in doubt; form 2) | 2 (≈ 2.03 µM) | >128 | 32 (≈ 32.4 µM) | 4 (≈ 4.06 µM) | 2 (≈ 2.03 µM) | 0.5 (≈ 0.507 µM) | 16 (≈ 16.2 µM) | 4 (≈ 4.06 µM) | >128 | 0.5 (≈ 0.507 µM) | 128 (≈ 130 µM) | 1 (≈ 1.01 µM) | 4 (≈ 4.06 µM) | 1 (≈ 1.01 µM) | 128 (≈ 130 µM) | 2 (≈ 2.03 µM) | 1 (≈ 1.01 µM) | 16 (≈ 16.2 µM) | 1 (≈ 1.01 µM) | >128 | 
CCOC(=O)[C@H]1[C@H](C)O[C@@H](O[C@H]2[C@H](N(C)C)[C@@H](O)[C@H](O[C@H]3[C@@H](CC=O)C[C@@H](C)[C@@H](O)CN(C)CC(/C=C/Cc4cnc5ccccc5c4)CCOC(=O)C[C@@H](OC(=O)CC)[C@@H]3OC)O[C@@H]2C)C[C@@]1(C)O (stereo in doubt; form 2) | 0.25 (≈ 0.253 µM) | 128 (≈ 130 µM) |  | 0.5 (≈ 0.507 µM) | 0.25 (≈ 0.253 µM) | 0.015 (≈ 0.0152 µM) | 2 (≈ 2.03 µM) | 0.5 (≈ 0.507 µM) | 128 (≈ 130 µM) | 0.03 (≈ 0.0304 µM) | 16 (≈ 16.2 µM) | 0.06 (≈ 0.0608 µM) | 0.5 (≈ 0.507 µM) | 0.06 (≈ 0.0608 µM) | 16 (≈ 16.2 µM) | 0.25 (≈ 0.253 µM) | 0.13 (≈ 0.132 µM) | 2 (≈ 2.03 µM) | 0.06 (≈ 0.0608 µM) | 64 (≈ 64.9 µM) | MIC (Streptococcus pneumoniae [1]): >128 µg/mL; MIC (Haemophilus influenzae [5]): 4 µg/mL (≈ 4.06 µM); MIC (Streptococcus pneumoniae [13]): >128 µg/mL; MIC (Streptococcus pneumoniae [25]): >128 µg/mL
CCOC(=O)[C@H]1[C@H](C)O[C@@H](O[C@H]2[C@H](N(C)C)[C@@H](O)[C@H](O[C@H]3[C@@H](CC=O)C[C@@H](C)[C@@H](O)CN(C)CCC(CCCc4ccnc5ccccc45)NC(=O)C[C@@H](OC(=O)CC)[C@@H]3OC)O[C@@H]2C)C[C@@]1(C)O (stereo in doubt; form 2) | 4 (≈ 4.11 µM) | 64 (≈ 65.8 µM) |  | 4 (≈ 4.11 µM) | 4 (≈ 4.11 µM) | 0.13 (≈ 0.134 µM) | 8 (≈ 8.22 µM) | 8 (≈ 8.22 µM) | 64 (≈ 65.8 µM) | 0.25 (≈ 0.257 µM) | 16 (≈ 16.4 µM) | 0.25 (≈ 0.257 µM) | 2 (≈ 2.06 µM) | 0.25 (≈ 0.257 µM) | 8 (≈ 8.22 µM) | 2 (≈ 2.06 µM) | 0.5 (≈ 0.514 µM) | 8 (≈ 8.22 µM) | 0.25 (≈ 0.257 µM) | 64 (≈ 65.8 µM) | MIC (Haemophilus influenzae [5]): 2 µg/mL (≈ 2.06 µM)
